According to ChEMBL document CHEMBL1926635, “Identification of novel molecular scaffolds for the design of MMP-13 inhibitors: a first round of lead optimization” (Eur J Med Chem, 2012):

What was measured:
[1] = target: 72 kDa type IV collagenase (Homo sapiens, UniProt P08253); test: Inhibition of human MMP2 using Mca-Lys-Pro-Leu-Gly-Leu-Dap(Dnp)-Ala-Arg-NH2 as substrate pre-incubated for 4 hrs before substrate addition measured every 15 secs for 15 mins by fluorimetry
In short: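 APMA 2 mM for 1 h at 37 °C activated the proenzyme. MMP-2 at 0.56 nM final was incubated with inhibitor for 4 h at 25 °C in pH 7.5 Tris buffer with NaCl, CaCl₂, 0.05% Brij-35 and 1% DMSO. Fluorescence was read at 325/395 nm, in triplicate. Percent inhibition was taken against the uninhibited control. IC50 came from ≥5 concentrations within 10–90% inhibition, fitted to Vi/Vo = 1/(1+[I]/IC50).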

Stromelysin-1 = Stromelysin-1 (Homo sapiens, UniProt P08254); test: Inhibition of human MMP3 using Mca-Arg-Pro-Lys-Pro-Val-Glu-Nva-Trp-Arg-Lys(Dnp)-NH2 as substrate pre-incubated for 4 hrs before substrate addition measured every 15 secs for 15 mins by fluorimetry
In short: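 Pro-MMP-3 was activated with trypsin for 30 min at 37 °C, then quenched with soybean trypsin inhibitor. Enzyme at 5 nM final was pre-incubated with inhibitor for 4 h at 25 °C in Tris 50 mM pH 7.5, NaCl 150 mM, CaCl₂ 10 mM, 0.05% Brij-35 and 1% DMSO. Fluorescence was read at ex 325/em 395 nm, in triplicate. IC50 was fitted to Vi/Vo = 1/(1+[I]/IC50) from ≥5 concentrations giving 10–90% inhibition.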

Interstitial collagenase = target: T1, Interstitial collagenase (Homo sapiens, UniProt P03956); test: Inhibition of human MMP1 using Mca-Lys-Pro-Leu-Gly-Leu-Dap(Dnp)-Ala-Arg-NH2 as substrate pre-incubated for 4 hrs before substrate addition measured every 15 secs for 15 mins by fluorimetry
T1 sequence (P03956 whole entry): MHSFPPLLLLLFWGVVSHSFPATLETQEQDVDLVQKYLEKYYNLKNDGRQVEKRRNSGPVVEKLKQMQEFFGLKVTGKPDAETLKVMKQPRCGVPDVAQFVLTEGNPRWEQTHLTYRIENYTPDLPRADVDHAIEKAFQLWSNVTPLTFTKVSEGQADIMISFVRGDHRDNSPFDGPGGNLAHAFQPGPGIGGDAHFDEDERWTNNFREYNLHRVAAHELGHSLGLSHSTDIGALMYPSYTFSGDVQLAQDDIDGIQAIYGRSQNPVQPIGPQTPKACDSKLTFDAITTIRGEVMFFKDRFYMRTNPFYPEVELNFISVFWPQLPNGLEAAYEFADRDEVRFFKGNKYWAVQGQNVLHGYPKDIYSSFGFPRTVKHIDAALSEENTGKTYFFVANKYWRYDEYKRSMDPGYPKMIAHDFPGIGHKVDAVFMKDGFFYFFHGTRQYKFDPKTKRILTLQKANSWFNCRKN
In short: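 Pro-MMP-1 activated with APMA 2 mM for 2 h at 37 °C. Enzyme at 2.0 nM final was pre-incubated with inhibitor for 4 h at 25 °C in Tris 50 mM pH 7.5, NaCl 150 mM, CaCl₂ 10 mM, 0.05% Brij-35 and 1% DMSO. Read-out was fluorescence at ex 325/em 395 nm, in triplicate. IC50 was fitted to Vi/Vo = 1/(1+[I]/IC50) using ≥5 concentrations giving 10–90% inhibition.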

[2] = target: Matrix metalloproteinase-14 (Homo sapiens, UniProt P50281); test: Inhibition of recombinant human MMP14 catalytic domain using Mca-Lys-Pro-Leu-Gly-Leu-Dap(Dnp)-Ala-Arg-NH2 as substrate pre-incubated for 4 hrs before substrate addition measured every 15 secs for 15 mins by fluorimetry
In short: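 Catalytic domain used at 1 nM final and incubated with inhibitor for 4 h at 25 °C in Tris 50 mM pH 7.5, NaCl 150 mM, CaCl₂ 10 mM, 0.05% Brij-35 and 1% DMSO. Fluorescence was read at 325/395 nm, in triplicate. Percent inhibition was taken against the no-inhibitor control. IC50 was fitted to Vi/Vo = 1/(1+[I]/IC50) from ≥5 concentrations within 10–90% inhibition.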

Collagenase 3 = Collagenase 3 (Homo sapiens, UniProt P45452); test: Inhibition of human MMP13 using Mca-Lys-Pro-Leu-Gly-Leu-Dap(Dnp)-Ala-Arg-NH2 as substrate pre-incubated for 4 hrs before substrate addition measured every 15 secs for 15 mins by fluorimetry
[3] = Dissociation constant, pKa of the compound; format: physicochemical

Stromelysin-1, sequence (P08254 whole entry): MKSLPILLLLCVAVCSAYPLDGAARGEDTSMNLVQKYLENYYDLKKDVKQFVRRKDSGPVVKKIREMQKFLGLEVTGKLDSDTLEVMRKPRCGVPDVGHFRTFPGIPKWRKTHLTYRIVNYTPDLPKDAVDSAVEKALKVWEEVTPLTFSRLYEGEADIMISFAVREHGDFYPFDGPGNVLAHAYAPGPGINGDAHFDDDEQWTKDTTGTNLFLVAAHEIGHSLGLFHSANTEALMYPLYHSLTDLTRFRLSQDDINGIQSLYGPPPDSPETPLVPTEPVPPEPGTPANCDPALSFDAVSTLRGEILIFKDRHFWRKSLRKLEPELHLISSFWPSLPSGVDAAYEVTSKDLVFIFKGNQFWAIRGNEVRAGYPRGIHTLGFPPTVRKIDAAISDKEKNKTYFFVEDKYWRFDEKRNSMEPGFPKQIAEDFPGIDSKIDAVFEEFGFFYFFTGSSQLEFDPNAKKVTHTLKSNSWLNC
72 kDa type IV collagenase, sequence (P08253 whole entry): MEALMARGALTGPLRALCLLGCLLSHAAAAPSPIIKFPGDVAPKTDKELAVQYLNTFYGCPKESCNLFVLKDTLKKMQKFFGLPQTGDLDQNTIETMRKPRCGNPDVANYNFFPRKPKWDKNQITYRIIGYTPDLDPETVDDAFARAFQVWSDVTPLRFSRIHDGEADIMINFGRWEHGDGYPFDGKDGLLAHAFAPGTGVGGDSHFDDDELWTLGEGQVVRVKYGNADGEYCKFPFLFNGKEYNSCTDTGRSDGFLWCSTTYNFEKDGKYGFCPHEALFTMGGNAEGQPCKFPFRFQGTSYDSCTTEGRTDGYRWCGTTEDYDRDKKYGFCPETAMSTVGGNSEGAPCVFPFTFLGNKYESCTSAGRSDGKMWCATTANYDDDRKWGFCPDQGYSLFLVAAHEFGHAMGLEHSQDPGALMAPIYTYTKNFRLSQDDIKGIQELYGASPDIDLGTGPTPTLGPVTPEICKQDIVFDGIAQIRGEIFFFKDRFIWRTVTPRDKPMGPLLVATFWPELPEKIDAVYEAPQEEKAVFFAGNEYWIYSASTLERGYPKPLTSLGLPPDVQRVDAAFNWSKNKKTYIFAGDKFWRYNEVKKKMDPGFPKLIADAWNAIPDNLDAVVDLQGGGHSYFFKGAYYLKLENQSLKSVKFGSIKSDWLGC

Row | IC50 [1] | IC50 (Stromelysin-1) | IC50 (Interstitial collagenase) | IC50 [2] | IC50 (Collagenase 3) | pKa [3] | Structure (SMILES)
1 | 120 µM | 230 µM | 360 µM | 150 µM | 140 µM | – | COc1ccc(-c2cs/c(=N\c3ccccc3)n2/N=C/c2ccccc2)cc1OC
2 | – | – | – | – | > 300 µM | – | CCOC(=O)c1cccc(-n2cc(-c3cc4ccccc4oc3=O)[nH]c2=S)c1
3 | 61 µM | 77 µM | 114 µM | 55 µM | 67 µM | 3.68 | O=C(O)COc1ccccc1/C=C1/NC(=S)NC1=O
4 | 67 µM | 110 µM | 400 µM | 51 µM | – | 3.91 | O=C(O)c1cccc(-n2cc(-c3cc4ccccc4oc3=O)[nH]c2=S)c1
5 | 2.7 µM | 110 µM | 93 µM | 21 µM | 22 µM | 3.89 | O=C(O)CCCN1C(=O)S/C(=C\C=C\c2ccccc2)C1=O
6 | – | – | – | – | 5.5 µM | – | O=C(O)c1cccc(-n2cc(-c3cc4cccc(O)c4oc3=O)[nH]c2=S)c1
7 | – | – | – | – | 4.9 µM | – | C=CCc1cc(OC)c2oc(=O)c(-c3cn(-c4cccc(C(=O)O)c4)c(=S)[nH]3)cc2c1
8 | – | – | – | – | 177 µM | – | O=c1oc2ccccc2cc1-c1cn(-c2ccccc2)c(S)n1
9 | 350 µM | 850 µM | 860 µM | 310 µM | 120 µM | 3.62 | COc1ccc(-c2ccc(/C=C3/SC(=S)N(CC(=O)O)C3=O)o2)cc1
10 | – | – | – | – | 4.9 µM | – | COc1cc(Cl)cc2cc(-c3cn(-c4cccc(C(=O)O)c4)c(=S)[nH]3)c(=O)oc12
11 | – | – | – | – | 3.2 µM | – | COc1ccc2oc(=O)c(-c3cn(-c4cccc(C(=O)O)c4)c(=S)[nH]3)cc2c1
12 | – | – | – | – | – | 2.55 | CCOc1ccc(-c2ccc(S(=O)(=O)N[C@@H](C(=O)O)C3CCN(C(=O)OC(C)C)CC3)s2)cc1
